Data from ChEMBL document CHEMBL4414579, “Natural Hydroxamate-Containing Siderophore Acremonpeptides A-D and an Aluminum Complex of Acremonpeptide D from the Marine-Derived Acremonium persicinum SCSIO 115” (J Nat Prod, 2019).
The source made the active and inactive calls. The rule behind the calls is not given here. Square brackets hold non-standard residues; d marks the D form. Peptide text beside a SMILES is read from it. Orn(N5-OH,N5-Ac) = CC(=O)N(O)CCC[C@H](N)C(=O)O

Tests used:
Assay type in all cases: functional, organism-based
[1] = tested on: Candida albicans; experiment: Antifungal activity against Candida albicans CMCC(F) 98001
Outline: (§1)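 Tested against the yeast by a previously reported antimicrobial method, at concentrations up to 100 μg/mL.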

[2] = tested on: Staphylococcus aureus; experiment: Antibacterial activity against Staphylococcus aureus ATCC 29213 up to 100 ug/ml by CLSI based method
[3] = tested on: Bacillus thuringiensis; experiment: Antibacterial activity against Bacillus thuringiensis BT01 up to 100 ug/ml by CLSI based method
[4] = tested on: Klebsiella pneumoniae; experiment: Antibacterial activity against Klebsiella pneumoniae ATCC 13883 up to 100 ug/ml by CLSI based method
[5] = tested on: Human alphaherpesvirus 1; experiment: Antiviral activity against HSV-1 infected in African green monkey Vero cells assessed as inhibition of GFP expression after 72 hrs by GFP-based fluorescence microscopic analysis; settings: Human alphaherpesvirus 1, Vero
Outline: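 Vero cells were infected at MOI 1.0 with recombinant HSV-1 carrying a GFP reporter. Cells were treated with compounds at 10 μM final or an equal amount of DMSO, with ganciclovir as positive control, and GFP was monitored by fluorescence microscopy. For EC50, infected cells were treated at several concentrations in triplicate, and viral load was measured by TCID50 at 72 h postinfection.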

[6] = tested on: Candida albicans; experiment: Antifungal activity against Candida albicans ATCC 96901; outline: as §1
[7] = tested on: Escherichia coli; experiment: Antibacterial activity against Escherichia coli ATCC 25922 up to 100 ug/ml by CLSI based method
[8] = tested on: Staphylococcus aureus; experiment: Antibacterial activity against methicillin resistant Staphylococcus aureus shhs-A1 up to 100 ug/ml by CLSI based method
Outline: (§2)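 Both strains were clinical isolates. They were screened within a panel of nine bacteria and two Candida albicans strains, at concentrations up to 100 μg/mL, by a previously reported method.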

[9] = tested on: Enterococcus faecalis; experiment: Antibacterial activity against Enterococcus faecalis ATCC 29212 up to 100 ug/ml by CLSI based method
[10] = tested on: Escherichia coli; experiment: Antibacterial activity against drug-resistant Escherichia coli E11 up to 100 ug/ml by CLSI based method; outline: as §2
[11] = tested on: Bacillus thuringiensis; experiment: Antibacterial activity against Bacillus thuringiensis W102 up to 100 ug/ml by CLSI based method
[12] = tested on: Human alphaherpesvirus 1; experiment: Inhibition of UL42 gene transcription in HSV-1 infected in African green monkey Vero cells at 10 uM by qRT-PCR analysis
Outline: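 Vero cells were infected with GFP-reporter HSV-1 at MOI 1.0, then exposed to compounds at 10 μM final or DMSO. Viral gene transcription was quantified by qRT-PCR, with ganciclovir as positive control and NTC as negative control.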

[13] = tested on: Acinetobacter baumannii; experiment: Antibacterial activity against Acinetobacter baumannii ATCC 19606 up to 100 ug/ml by CLSI based method; settings: ATCC 19606 = CIP 70.34 = JCM 6841

SMILES	Activity [1]	Activity [2]	Activity [3]	Activity [4]	EC50 [5] [µM]	Activity [6]	Activity [7]	Activity [8]	Activity [9]	Activity [10]	Activity [11]	inhibition [12]	Activity [13]
CC(=O)N(O)CCC[C@@H]1NC(=O)[C@H](CCCN(O)C(C)=O)NC(=O)[C@H](CCCN(O)C(C)=O)NC(=O)[C@H](Cc2ccccc2)NC(=O)[C@H](CC(C)C)NC(=O)[C@H](C)NC1=O (cyclo(ALF[Orn(N5-OH,N5-Ac)][Orn(N5-OH,N5-Ac)][Orn(N5-OH,N5-Ac)]))	inactive	inactive	inactive	inactive	8.7	inactive	inactive	inactive	inactive	inactive	inactive	Active	inactive
CC(=O)N(O)CCC[C@@H]1NC(=O)[C@H](CCCN(O)C(C)=O)NC(=O)[C@H](Cc2ccccc2)NC(=O)[C@H](CC(C)C)NC(=O)[C@H](Cc2ccccc2)NC(=O)[C@H](CCCN(O)C(C)=O)NC1=O (cyclo(FLF[Orn(N5-OH,N5-Ac)][Orn(N5-OH,N5-Ac)][Orn(N5-OH,N5-Ac)]))	inactive	inactive	inactive	inactive	27	inactive	inactive	inactive	inactive	inactive	inactive		inactive
CC(=O)N(O)CCC[C@@H]1NC(=O)[C@H](CCCN(O)C(C)=O)NC(=O)[C@H](CCCN(O)C(C)=O)NC(=O)[C@H](Cc2ccccc2)NC(=O)[C@H](CC(C)C)NC(=O)[C@H](CO)NC1=O (cyclo(F[Orn(N5-OH,N5-Ac)][Orn(N5-OH,N5-Ac)][Orn(N5-OH,N5-Ac)]SL))	inactive	inactive	inactive	inactive	16	inactive	inactive	inactive	inactive	inactive	inactive	Active	inactive
CC(=O)N(O)CCC[C@@H]1NC(=O)[C@H](CCCN(O)C(C)=O)NC(=O)[C@H](Cc2ccccc2)NC(=O)[C@H](CC(C)C)NC(=O)[C@H](Cc2c[nH]c3ccccc23)NC(=O)[C@H](CCCN(O)C(C)=O)NC1=O (cyclo(F[Orn(N5-OH,N5-Ac)][Orn(N5-OH,N5-Ac)][Orn(N5-OH,N5-Ac)]WL))	inactive	inactive	inactive	inactive	24	inactive	inactive	inactive	inactive	inactive	inactive		inactive
Nc1nc2c(ncn2COC(CO)CO)c(=O)[nH]1 [GANCICLOVIR]					0.025							Active	
